Experimental data as given in ChEMBL document CHEMBL1128487, “Reduced-size antagonists of luteinizing hormone-releasing hormone active in vitro” (1995).
Square brackets hold non-standard residues; d marks the D form. Peptide text beside a SMILES is read from it. * marks the point of attachment. ξ: configuration not given here. 2Nal = N[C@@H](Cc1ccc2ccccc2c1)C(=O)O; ξLys(iPr) = CC(C)NCCCCC(N)C(=O)O; Picolinoyl = O=C(c1ccccn1)*

Columns and labels:
Rattus norvegicus = species on record: Rattus norvegicus; test: In vitro inhibition of LH release in rat pituitary cells at a dose of 1 ng LHRH in absence of the compound.; assay type: functional, Pituitary gland cell; parameters: unit: ng/mL
Outline: (§1)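 Anterior pituitaries from female Sprague-Dawley rats (240-260 g, 18 rats) were minced and dispersed in Gey's solution with trypsin, DNase I and LBBI. Cells were plated in DMEM with 0.45% glucose, 25 mM HEPES, serum, T and 100 nM dexamethasone at about 3.0 × 10^5 cells/mL and cultured 4 days at 37 °C in 8% CO2. Cells were then exposed to antagonist plus 1 ng LHRH in Gey's solution with 0.3% glucose for 2 h. LH in the medium was measured by RIA as ng/mL of RP-3.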

[1] = molecular target: T1, Gonadotropin-releasing hormone receptor (Rattus norvegicus) (UniProt P30969); test: In vitro antagonistic activity against LH release in rat pituitary cells for control.; assay type: functional, cell-based; conditions: Pituitary gland cell; outline: as §1
T1 sequence (whole entry): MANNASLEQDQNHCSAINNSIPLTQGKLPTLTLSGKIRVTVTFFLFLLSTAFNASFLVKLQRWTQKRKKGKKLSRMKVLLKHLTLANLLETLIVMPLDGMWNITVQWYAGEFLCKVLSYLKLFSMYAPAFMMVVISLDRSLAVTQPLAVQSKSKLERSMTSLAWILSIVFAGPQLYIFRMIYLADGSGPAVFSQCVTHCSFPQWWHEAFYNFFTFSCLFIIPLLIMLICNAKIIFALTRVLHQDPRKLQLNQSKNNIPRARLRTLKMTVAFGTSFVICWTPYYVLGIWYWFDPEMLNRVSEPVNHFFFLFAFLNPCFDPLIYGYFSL

[2] = molecular target: T1, Gonadotropin-releasing hormone receptor (Rattus norvegicus); test: In vitro inhibition of LH release determined in rat pituitary cells at a dose of 3 ug of analogue and 1 ng of LHRH; assay type: functional, cell-based; conditions: Pituitary gland cell; outline: as §1
[3] = molecular target: T1, Gonadotropin-releasing hormone receptor (Rattus norvegicus); test: In vitro inhibition of LH release in rat pituitary cells at a dose of 1 ug of analogue and 1 ng of LHRH.; assay type: functional, cell-based; conditions: Pituitary gland cell; outline: as §1
[4] = molecular target: T1, Gonadotropin-releasing hormone receptor (Rattus norvegicus); test: In vitro inhibition of LH release was determined in rat pituitary cells at a dose of 0.1 ug of analogue and 1 ng of LHRH; assay type: functional, cell-based; conditions: Pituitary gland cell; outline: as §1
[5] = molecular target: T1, Gonadotropin-releasing hormone receptor (Rattus norvegicus); test: In vitro inhibition of LH release was determined in rat pituitary cells at a dose of 0.3 ug of analogue and 1 ng of LHRH; assay type: functional, cell-based; conditions: Pituitary gland cell; outline: as §1
[6] = molecular target: T1, Gonadotropin-releasing hormone receptor (Rattus norvegicus); test: In vitro inhibition of LH release was determined in rat pituitary cells at a dose of 10 ug of analogue and 1 ng of LHRH; assay type: functional, cell-based; conditions: Pituitary gland cell; outline: as §1
[7] = molecular target: T1, Gonadotropin-releasing hormone receptor (Rattus norvegicus); test: In vitro inhibition of LH release was determined in rat pituitary cells at a dose of 100 ug of analogue and 1 ng of LHRH; assay type: functional, cell-based; conditions: Pituitary gland cell; outline: as §1
[8] = molecular target: T1, Gonadotropin-releasing hormone receptor (Rattus norvegicus); test: In vitro inhibition of LH release was determined in rat pituitary cells at a dose of 30 ug of analogue and 1 ng of LHRH; assay type: functional, cell-based; conditions: Pituitary gland cell; outline: as §1
[9] = molecular target: T1, Gonadotropin-releasing hormone receptor (Rattus norvegicus); test: In vitro inhibition of LH release was determined in rat pituitary cells at a dose of 0.03 ug of analogue and 1 ng of LHRH; assay type: functional, cell-based; conditions: Pituitary gland cell; outline: as §1

SMILES | Activity [1] | Activity [2] | Activity [3] | Activity [4] | Activity [5] | Activity [6] | Activity [7] | Activity [8] | Activity [9] | Activity (Rattus norvegicus)
CCNC(=O)[C@@H]1CCCN1C(=O)[C@H](CCCCNC(C)C)NC(=O)[C@H](CC(C)C)NC(=O)[C@@H](CCCCNC(=O)c1ccccn1)NC(=O)[C@H](Cc1ccc(O)cc1)NC(=O)[C@H](CO)NC(=O)[C@@H](Cc1ccc2ccccc2c1)NC(C)=O |  |  |  |  |  |  |  |  |  | 151
CC(=O)N[C@@H](Cc1ccc2ccccc2c1)C(=O)NC(CCCCNC(=O)c1ccccn1)C(=O)N[C@@H](CCCCNC(=O)c1ccccn1)C(=O)NC(CCCN=C(N)N)C(=O)NC(C)C(N)=O (stereo in doubt) | 2.3 | 158 | 145 |  |  | 142 | 64 | 105 |  | 156
CC(=O)N[C@H](Cc1ccc2ccccc2c1)C(=O)N[C@@H](CO)C(=O)N[C@@H](Cc1ccc(O)cc1)C(=O)N[C@H](Cc1ccc2ccccc2c1)C(=O)N[C@@H](CC(C)C)C(=O)N[C@@H](CCCN=C(N)N)C(=O)N1CCC[C@H]1C(=O)NCC(N)=O | 3.8 | 45 | 50 | 157 | 112 |  |  |  |  | 132
CCNC(=O)[C@@H]1CCCN1C(=O)[C@H](CCCN=C(N)N)NC(=O)[C@H](CC(C)C)NC(=O)[C@@H](Cc1cccnc1)NC(=O)[C@H](Cc1ccc(O)cc1)NC(=O)[C@H](CO)NC(=O)[C@@H](Cc1ccc2ccccc2c1)NC(C)=O | 9 | 14 | 34 | 134 | 69 |  |  |  |  | 279
CCNC(=O)[C@@H]1CCCN1C(=O)[C@H](CCCN=C(N)N)NC(=O)[C@H](CC(C)C)NC(=O)[C@@H](CCCCNC(=O)c1ccccn1)NC(=O)[C@H](CCCCNC(=O)c1ccccn1)NC(=O)[C@H](CO)NC(=O)[C@@H](Cc1ccc2ccccc2c1)NC(C)=O |  |  |  |  |  |  |  |  |  | 149
CC(C)C[C@H](NC(=O)C(Cc1ccc2ccccc2c1)NC(=O)[C@H](Cc1ccc(O)cc1)NC(=O)[C@H](CO)NC(=O)[C@H](Cc1cccnc1)NC(=O)[C@H](Cc1ccc(Cl)cc1)NC(=O)[C@@H]1CCC(=O)N1)C(=O)N[C@@H](CCCN=C(N)N)C(=O)N1CCC[C@H]1C(=O)N[C@H](C)C(N)=O (stereo in doubt) | 3.8 |  | 149 | 158 | 170 |  |  |  | 165 | 132
CCNC(=O)[C@@H]1CCCN1C(=O)[C@H](CCCN=C(N)N)NC(=O)[C@H](CC(C)C)NC(=O)[C@@H](Cc1c[nH]c2ccccc12)NC(=O)[C@H](Cc1ccc(O)cc1)NC(=O)[C@H](CO)NC(=O)[C@@H](Cc1ccc2ccccc2c1)NC(C)=O | 2.1 |  | 2 | 40 | 10 |  |  |  | 85 | 149
CC(=O)N[C@@H](Cc1ccc2ccccc2c1)C(=O)N[C@@H](CO)C(=O)N[C@@H](Cc1ccc(O)cc1)C(=O)N[C@@H](Cc1cccnc1)C(=O)N[C@@H](CC(C)C)C(=O)N[C@@H](CCCN=C(N)N)C(=O)N1CCC[C@H]1C(=O)N[C@H](C)C(N)=O | 4.8 | 11 | 33 | 112 | 72 |  |  |  |  | 
CC(=O)N[C@@H](Cc1ccc(Cl)cc1)C(=O)N[C@@H](Cc1cccnc1)C(=O)N[C@@H](CO)C(=O)N[C@@H](Cc1ccc(O)cc1)C(=O)NC(Cc1ccc2ccccc2c1)C(=O)N[C@@H](CC(C)C)C(=O)N[C@@H](CCCN=C(N)N)C(=O)N1CCC[C@H]1C(=O)N[C@H](C)C(N)=O (stereo in doubt) | 3.5 | 77 | 145 | 165 | 152 |  |  |  | 152 | 151
CC(=O)N[C@H](Cc1ccc2ccccc2c1)C(=O)N[C@@H](CO)C(=O)N[C@@H](Cc1ccc(O)cc1)C(=O)N[C@H](Cc1ccc2ccccc2c1)C(=O)N[C@@H](CC(C)C)C(=O)N[C@@H](CCCN=C(N)N)C(=O)N1CCC[C@H]1C(N)=O | 4.1 | 3 | 4 | 74 | 13 |  |  |  | 154 | 167
CCNC(=O)[C@@H]1CCCN1C(=O)[C@H](CCCCNC(C)C)NC(=O)[C@H](CC(C)C)NC(=O)[C@H](CCCCNC(=O)c1ccccn1)NC(=O)[C@H](Cc1ccc(O)cc1)NC(=O)[C@H](CO)NC(=O)[C@H](Cc1ccc2ccccc2c1)NC(C)=O | 3.5 |  | 118 | 200 | 157 |  |  |  | 194 | 
CCNC(=O)[C@@H]1CCCN1C(=O)[C@H](CCCCNC(C)C)NC(=O)[C@H](CC(C)C)NC(=O)C(Cc1ccc2ccccc2c1)NC(=O)[C@H](Cc1ccc(O)cc1)NC(=O)[C@H](CO)NC(=O)C(Cc1ccc2ccccc2c1)NC(C)=O (stereo in doubt) | 3.5 | 4 | 6 | 133 | 26 |  |  |  | 146 | 148
CC(=O)N[C@H](Cc1ccc2ccccc2c1)C(=O)N[C@@H](CO)C(=O)N[C@@H](Cc1ccc(O)cc1)C(=O)N[C@H](Cc1cccnc1)C(=O)N[C@@H](CC(C)C)C(=O)N[C@@H](CCCN=C(N)N)C(=O)N1CCC[C@H]1C(=O)N[C@H](C)C(N)=O |  |  |  |  |  |  |  |  |  | 251
CC(=O)N[C@@H](Cc1ccc2ccccc2c1)C(=O)N[C@@H](CO)C(=O)N[C@@H](Cc1ccc2ccccc2c1)C(=O)N[C@@H](CC(C)C)C(=O)N[C@@H](CCCN=C(N)N)C(=O)N1CCC[C@H]1C(=O)N[C@@H](C)C(N)=O (Ac-[2Nal]S[2Nal]LRPA-NH2) | 2.3 | 4 | 13 | 117 | 37 |  |  |  |  | 155

Now from value to compound, other results behind:

Activity [1] | Activity [2] | Activity [3] | Activity [4] | Activity [5] | Activity [6] | Activity [7] | Activity [8] | Activity [9] | SMILES | Activity (Rattus norvegicus)
7.2 | 8 | 26 | 118 | 60 |  |  |  |  | CC(=O)N[C@H](Cc1ccc2ccccc2c1)C(=O)N[C@@H](CO)C(=O)N[C@@H](CCCCNC(=O)c1ccccn1)C(=O)N[C@H](CCCCNC(=O)c1ccccn1)C(=O)N[C@@H](CC(C)C)C(=O)N[C@@H](CCCN=C(N)N)C(=O)N1CCC[C@H]1C(=O)N[C@H](C)C(N)=O | 224
3.1 | 120 | 148 |  |  | 88 | 9 | 25 |  | CCNC(=O)[C@@H]1CCCN1C(=O)[C@H](CCCN=C(N)N)NC(=O)[C@H](CC(C)C)NC(=O)[C@H](Cc1ccc2ccccc2c1)NC(C)=O (Ac-[2Nal]LRP-NHEt) | 145
3.5 | 150 | 186 |  |  | 144 | 118 | 128 |  | CC(=O)N[C@@H](Cc1ccc2ccccc2c1)C(=O)N[C@@H](CCCCNC(=O)c1ccccn1)C(=O)NC(CCCCNC(C)C)C(=O)N1CCC[C@H]1C(N)=O (stereo partly specified) (Ac-[2Nal]K(Picolinoyl)[ξLys(iPr)]P-NH2) | 153
6.3 | 29 | 67 | 201 | 154 |  |  |  |  | CC(=O)N[C@H](Cc1ccc2ccccc2c1)C(=O)N[C@@H](CO)C(=O)N[C@@H](Cc1ccc(O)cc1)C(=O)N[C@H](CCCCNC(=O)c1ccccn1)C(=O)N[C@@H](CC(C)C)C(=O)N[C@@H](CCCN=C(N)N)C(=O)N1CCC[C@H]1C(=O)N[C@H](C)C(N)=O | 241
2.1 | 23 | 55 | 135 | 104 |  |  |  | 127 | CC(=O)NC(Cc1ccc2ccccc2c1)C(=O)N[C@@H](CO)C(=O)N[C@@H](Cc1ccc(O)cc1)C(=O)NC(Cc1ccc2ccccc2c1)C(=O)N[C@@H](CC(C)C)C(=O)N[C@@H](CCCCNC(C)C)C(=O)N1CCC[C@H]1C(=O)N[C@H](C)C(N)=O (stereo in doubt) | 149
3.1 | 151 | 155 |  | 148 | 55 |  | 11 |  | CCNC(=O)[C@@H]1CCCN1C(=O)[C@H](CC(C)C)NC(=O)[C@H](Cc1ccc2ccccc2c1)NC(=O)[C@H](Cc1ccc(O)cc1)NC(=O)[C@H](CO)NC(=O)[C@H](Cc1ccc2ccccc2c1)NC(C)=O (Ac-[2Nal]SY[2Nal]LP-NHEt) | 145
2.1 |  | 8 | 72 | 27 |  |  |  | 108 | CCNC(=O)[C@@H]1CCCN1C(=O)C(CCCN=C(N)N)NC(=O)[C@H](CC(C)C)NC(=O)[C@H](CCCCNC(=O)c1ccccn1)NC(=O)C(CCCCNC(=O)c1ccccn1)NC(=O)[C@H](CO)NC(=O)[C@H](Cc1ccc2ccccc2c1)NC(C)=O (stereo partly specified) | 
